Measurements: ChEMBL document CHEMBL3739331, “Synthesis and Bioactivities of Kanamycin B-Derived Cationic Amphiphiles” (J Med Chem, 2015)
In brackets after ≈: the same amount, converted by molar mass. Activity calls are given as the source filed them. The calls are words filed in the database; no cut-off is given here.

Assays:
[1] = tested on: Candida albicans; test: Antifungal activity against azole-resistant Candida albicans ATCC 10231 after 48 hrs by microbroth dilution method; type: functional; settings: ATCC 10231, 48 h
Procedure, shortened: (§1)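 Yeast MIC by broth microdilution, run in duplicate. The aminoglycoside compounds are read as MIC-0 (complete inhibition). Azoles are read as MIC-2 (50% inhibition).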

[2] = tested on: Candida albicans; test: Antifungal activity against azole-resistant Candida albicans MYA-1003 after 48 hrs by microbroth dilution method; type: functional; settings: MYA-1003, 48 h; procedure, shortened: as §1
[3] = tested on: Klebsiella pneumoniae; test: Antibacterial activity against Klebsiella pneumoniae ATCC 27736 by microdilution method; type: functional
Procedure, shortened: (§2)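 Broth microdilution MIC against the named bacterial strain, reported in μg/mL; each determination run at least in duplicate.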

[4] = tested on: Salmonella enterica; test: Antibacterial activity against Salmonella enterica ATCC 14028 by microdilution method; type: functional; procedure, shortened: as §2
[5] = tested on: Staphylococcus aureus; test: Antibacterial activity against Staphylococcus aureus NRS382 (USA 100) by microdilution method; type: functional; procedure, shortened: as §2
[6] = tested on: Candida albicans; test: Antifungal activity against azole-resistant Candida albicans ATCC 64124 assessed as cell death after 12 hrs by time-kill assay; type: functional, organism-based
Procedure, shortened: (§3)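 Time-kill assay on C. albicans ATCC 64124 cultures exposed to test compound at 1/2 MIC, MIC and higher concentrations. Amphotericin B at 1 μg/mL and a no-drug culture serve as controls. CFU are counted at intervals over 24 h.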

[7] = tested on: Candida albicans; test: Antifungal activity against azole-resistant Candida albicans MYA-1237 after 48 hrs by microbroth dilution method; type: functional; settings: MYA-1237, 48 h; procedure, shortened: as §1
[8] = tested on: Candida albicans; test: Antifungal activity against azole-resistant Candida albicans ATCC 64124 at MIC measured after 6 hrs by time-kill assay; type: functional; procedure, shortened: as §3
[9] = tested on: Candida albicans; test: Antifungal activity against azole-resistant Candida albicans ATCC 64124 after 48 hrs by microbroth dilution method; type: functional; settings: ATCC 64124, 48 h; procedure, shortened: as §1
[10] = tested on: Bacillus subtilis; test: Antibacterial activity against Bacillus subtilis 168 by microdilution method; type: functional; settings: subsp. subtilis str. 168; procedure, shortened: as §2
[11] = Activity of Mycobacterium tuberculosis AAC(2')-1c/AAC(3)-4 (unknown origin)/Serratia marcescens AAC(6')-2d (unknown origin) assessed as compound conversion to 3'-monoacetylated product incubated for 20 hrs by TLC analysis
[12] = tested on: Serratia marcescens; test: Activity of Serratia marcescens AAC(6')-2d assessed as compound acetylation activity by Ellman's method
[13] = Hemolytic activity against mouse RBC at 7.8 ug/ml after 60 mins; type: ADME, cell-based, Erythrocyte; settings: red blood cells, read-out: Activity
[14] = tested on: A549; test: Cytotoxicity against human A549 cells after 24 hrs by resazurin assay; type: cell-based; settings: Homo sapiens, A549, 24 h
[15] = tested on: Pseudomonas aeruginosa; test: Antibacterial activity against Pseudomonas aeruginosa ATCC 27853 by microdilution method; type: functional; procedure, shortened: as §2
[16] = tested on: Mycobacterium tuberculosis; test: Activity of Mycobacterium tuberculosis AAC(2')-1c assessed as compound acetylation activity by Ellman's method
[17] = Activity of Mycobacterium tuberculosis AAC(2')-1c/AAC(3)-4 (unknown origin) assessed as compound conversion to 3'-acetylated product incubated for 20 hrs by TLC analysis
[18] = tested on: Staphylococcus epidermidis; test: Antibacterial activity against Staphylococcus epidermidis ATCC 12228 by microdilution method; type: functional; procedure, shortened: as §2
[19] = tested on: Candida albicans; test: Antifungal activity against azole-resistant Candida albicans ATCC 90819 after 48 hrs by microbroth dilution method; type: functional; settings: ATCC 90819, 48 h; procedure, shortened: as §1
[20] = Activity of AAC(3)-4 (unknown origin) assessed as compound acetylation activity by Ellman's method
[21] = tested on: Candida albicans; test: Antifungal activity against azole-resistant Candida albicans ATCC 90819 after 48 hrs in presence of posaconazole by checkerboard microdilution assay; type: functional; settings: ATCC 90819, 48 h
Procedure, shortened: (§4)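 Checkerboard combinations of the aminoglycoside amphiphile with posaconazole against yeast strains, run in duplicate. Each agent's MIC is taken alone and in combination. The fractional inhibitory concentration index (FICI) is calculated to classify the interaction.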

[22] = tested on: Candida albicans; test: Antifungal activity against azole-resistant Candida albicans ATCC 64124 after 48 hrs in presence of posaconazole by checkerboard microdilution assay; type: functional; settings: ATCC 64124, 48 h; procedure, shortened: as §4
[23] = tested on: Staphylococcus aureus; test: Antibacterial activity against methicillin-resistant Staphylococcus aureus by microdilution method; type: functional
Procedure, shortened: (§5)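 Broth microdilution MIC, in μg/mL, against a panel of Gram-positive and Gram-negative strains. Run at least in duplicate.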

[24] = Activity of Mycobacterium tuberculosis AAC(2')-1c/Serratia marcescens AAC(6')-2d assessed as compound conversion to 6'-monoacetylated product incubated for 20 hrs by TLC analysis
[25] = tested on: Bacillus subtilis subsp. subtilis str. 168; test: Activity of Bacillus subtilis 168 APH(2'')-1a assessed as compound phosphorylation activity by Ellman's method
[26] = tested on: Staphylococcus aureus; test: Antibacterial activity against Staphylococcus aureus NRS383 (USA 200) by microdilution method; type: functional; procedure, shortened: as §2
[27] = tested on: Candida albicans; test: Antifungal activity against azole-resistant Candida albicans ATCC 10231 after 48 hrs in presence of posaconazole by checkerboard microdilution assay; type: functional; settings: ATCC 10231, 48 h; procedure, shortened: as §4
[28] = tested on: Candida albicans; test: Antifungal activity against azole-susceptible Candida albicans ATCC MYA-2310 after 48 hrs in presence of posaconazole by checkerboard microdilution assay; type: functional; settings: ATCC MYA-2310, 48 h; procedure, shortened: as §4
[29] = tested on: Candida albicans; test: Antifungal activity against azole-resistant Candida albicans MYA-1003 after 48 hrs in presence of posaconazole by checkerboard microdilution assay; type: functional; settings: MYA-1003, 48 h; procedure, shortened: as §4
[30] = tested on: Candida albicans; test: Antifungal activity against azole-resistant Candida albicans ATCC 64124 assessed as cell membrane permeabilization at 1 times MIC after 1 hr by propidium iodide-staining based fluorescence microscopic analysis (reference value: <2%); type: functional
[31] = Cytotoxicity against human BEAS2B cells after 24 hrs by resazurin assay; type: cell-based, BEAS-2B; settings: Homo sapiens, BEAS-2B
[32] = Activity of AAC(3)-4 (unknown origin)/Serratia marcescens AAC(6')-2d assessed as compound conversion to 3'-acetylated product incubated for 20 hrs by TLC analysis
[33] = tested on: Candida albicans; test: Antifungal activity against azole-susceptible Candida albicans ATCC MYA-2876 after 48 hrs by microbroth dilution method; type: functional; settings: ATCC MYA-2876, 48 h; procedure, shortened: as §1
[34] = tested on: Candida albicans; test: Antifungal activity against azole-susceptible Candida albicans ATCC MYA-2876 after 48 hrs in presence of posaconazole by checkerboard microdilution assay; type: functional; settings: ATCC MYA-2876, 48 h; procedure, shortened: as §4
[35] = tested on: Candida albicans; test: Antifungal activity against azole-resistant Candida albicans MYA-1237 after 48 hrs in presence of posaconazole by checkerboard microdilution assay; type: functional; settings: MYA-1237, 48 h; procedure, shortened: as §4
[36] = tested on: Listeria monocytogenes; test: Antibacterial activity against Listeria monocytogenes ATCC 19115 by microdilution method; type: functional; procedure, shortened: as §2
[37] = tested on: Escherichia coli; test: Antibacterial activity against Escherichia coli MC1061 by microdilution method; type: functional; procedure, shortened: as §5
[38] = tested on: Staphylococcus aureus; test: Antibacterial activity against Staphylococcus aureus NRS385 (USA 300) by microdilution method; type: functional; procedure, shortened: as §5
[39] = tested on: Aspergillus nidulans; test: Antifungal activity against Aspergillus nidulans ATCC 38163 after 48 hrs by microbroth dilution method; type: functional; settings: ATCC 38163, 48 h
Procedure, shortened: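 Filamentous fungus MIC by broth microdilution, run in duplicate. All compounds are read as MIC-0 (complete inhibition).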

[40] = tested on: Candida albicans; test: Antifungal activity against azole-resistant Candida albicans ATCC 64124 at sub-MIC measured over 24 hrs by time-kill assay; type: functional, organism-based; procedure, shortened: as §3
[41] = tested on: Candida albicans; test: Antifungal activity against azole-susceptible Candida albicans ATCC MYA-2310 after 48 hrs by microbroth dilution method; type: functional; settings: ATCC MYA-2310, 48 h; procedure, shortened: as §1
[42] = tested on: Mycobacterium tuberculosis; test: Activity of Mycobacterium tuberculosis Eis assessed as compound acetylation activity by Ellman's method
[43] = Hemolytic activity against mouse RBC at 500 ug/ml after 60 mins; type: ADME, cell-based, Erythrocyte; settings: red blood cells, read-out: Activity
[44] = tested on: Enterobacter cloacae; test: Antibacterial activity against Enterobacter cloacae ATCC 13047 by microdilution method; type: functional; procedure, shortened: as §2
[45] = Activity of AAC(6')-1e/APH(2'')-1a (unknown origin) assessed as compound acetylation activity by Ellman's method
[46] = tested on: Acinetobacter baumannii; test: Antibacterial activity against Acinetobacter baumannii ATCC 19606 by microdilution method; type: functional; procedure, shortened: as §2
[47] = tested on: Candida albicans; test: Antifungal activity against azole-resistant Candida albicans ATCC 64124 assessed as cell membrane permeabilization at twice the MIC after 1 hr by propidium iodide-staining based fluorescence microscopic analysis (reference value: <2%); type: functional

## CCCCCCCCCCCCCCSC[C@@H]1O[C@@H](O[C@@H]2[C@@H](O)[C@H](O[C@@H]3O[C@@H](CN)[C@H](O)[C@@H](O)[C@@H]3N)[C@@H](N)C[C@H]2N)[C@@H](O)[C@H](N)[C@H]1O (stereo in doubt)
[1]
  MIC: 7.8 µg/mL (≈ 11.2 µM)
[2]
  MIC: 7.8 µg/mL (≈ 11.2 µM)
[3]
  MIC: > 128 µg/mL
[4]
  MIC: 32 µg/mL (≈ 46 µM)
[5]
  MIC: 32 µg/mL (≈ 46 µM)
[6]
  Activity: Active
[7]
  MIC: 7.8 µg/mL (≈ 11.2 µM)
[8]
  LCK: >=2
[9]
  MIC: 7.8 µg/mL (≈ 11.2 µM)
[10]
  MIC: > 128 µg/mL
[11]
  Activity: Active
[12]
  Activity: inactive
[13]
  hemolysis at 1 h, 7.8 ug/ml: 15%
[14]
  IC50: > 62.5 µg/mL
[15]
  MIC: 64 µg/mL (≈ 92 µM)
[16]
  Activity: inactive
[17]
  Activity: Active
[18]
  MIC: > 128 µg/mL
[19]
  MIC: 15.6 µg/mL (≈ 22.4 µM)
[20]
  Activity: inactive
[21]
  MIC: 1 µg/mL
[22]
  MIC: 1 µg/mL
[23]
  MIC: 32 µg/mL (≈ 46 µM)
[24]
  Activity: Active
[25]
  Activity: inactive
[26]
  MIC: 8 µg/mL (≈ 11.5 µM)
[27]
  MIC: 4 µg/mL
[28]
  MIC: 1 µg/mL
[29]
  MIC: 2 µg/mL
[30]
  Activity: 84%
[31]
  IC50: > 62.5 µg/mL
[32]
  Activity: Active
[33]
  MIC: 7.8 µg/mL (≈ 11.2 µM)
[34]
  MIC: 1 µg/mL
[35]
  MIC: 1 µg/mL
[36]
  MIC: 0.5 µg/mL (≈ 0.718 µM)
[37]
  MIC: > 128 µg/mL
[38]
  MIC: 16 µg/mL (≈ 23 µM)
[39]
  MIC: ≤ 1.95 µg/mL
[40]
  Activity: Active
[41]
  MIC: 7.8 µg/mL (≈ 11.2 µM)
[42]
  Activity: inactive
[43]
  hemolysis at 1 h, 500 ug/ml: 73%
[44]
  MIC: 128 µg/mL (≈ 184 µM)
[45]
  Activity: inactive
[46]
  MIC: > 128 µg/mL
[47]
  Activity: 49%
